Experimental data taken from ChEMBL document CHEMBL4177755, “Combating Drug-Resistant Fungi with Novel Imperfectly Amphipathic Palindromic Peptides” (J Med Chem, 2018).
Converted amounts (≈) assume the structure as drawn.

Experiments:
Assay type in all cases: functional
Candida albicans [1] = test: Antifungal activity against Candida albicans SP3931 after 48 hrs by broth microdilution method; conditions: SP3931, 48 h
Summary of the method: (§1)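 Modified CLSI M27-A2 broth microdilution. Yeast at (0.5−1) × 10^3 CFU/mL in MOPS-buffered RPMI 1640 was mixed 1:1 with peptide serially diluted in 0.2% BSA and incubated 48 h at 28 °C. Absorbance was read at 492 nm; MIC is the lowest concentration inhibiting 95% of growth. Triplicate, three biological replicates.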

Candida albicans [2] = test: Fungicidal activity against fluconazole-resistant Candida albicans 17546 after 96 hrs; conditions: Candida albicans, 17546, 96 h; read-out: MFC99.9
Summary of the method: (§2)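 After the 48 h, 28 °C broth microdilution in MOPS-buffered RPMI 1640 (inoculum (0.5−1) × 10^3 CFU/mL), 50 μL from each well was plated on YM agar for a further 48 h at 28 °C. MFC is the lowest concentration killing at least 99.9% of cells. Triplicate, three biological replicates.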

Candida albicans [3] = test: Fungicidal activity against fluconazole-resistant Candida albicans 56214 after 96 hrs; conditions: Candida albicans, 56214, 96 h; read-out: MFC99.9; summary of the method: as §2
Candida albicans [4] = test: Antifungal activity against Candida albicans cgmcc 2.2086 in presence of NaCl by broth dilution method
Candida albicans [5] = test: Antifungal activity against Candida albicans cgmcc 2.2086 in presence of 12.5% human heat-inactivated serum by broth dilution method
Candida albicans [6] = test: Antifungal activity against Candida albicans cgmcc 2.2086 in presence of CaCl2 by broth dilution method
Candida tropicalis [7] = test: Fungicidal activity against Candida tropicalis cgmcc 2.1975 after 96 hrs; conditions: cgmcc 2.1975, 96 h, read-out: MFC99.9
Summary of the method: (§3)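 Wells from the 48 h, 28 °C RPMI 1640/MOPS microdilution plates were plated on YM agar and incubated a further 48 h at 28 °C. MFC is the lowest concentration killing at least 99.9% of cells. Run in triplicate with three biological replicates.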

Candida albicans [8] = test: Antifungal activity against Candida albicans cgmcc 2.2086 in presence of NH4Cl by broth dilution method
Candida albicans [9] = test: Antifungal activity against Candida albicans cgmcc 2.2086 after 48 hrs by broth microdilution method; conditions: cgmcc 2.2086, 48 h; summary of the method: as §1
Candida parapsilosis [10] = test: Fungicidal activity against Candida parapsilosis cgmcc 2.3989 after 96 hrs; conditions: Lodderomyces parapsilosis, cgmcc 2.3989, 96 h; read-out: MFC99.9; summary of the method: as §3
Candida albicans [11] = test: Antifungal activity against Candida albicans 58288 after 48 hrs by broth microdilution method; conditions: Candida albicans, 58288, 48 h; summary of the method: as §1
Candida albicans [12] = test: Antifungal activity against Candida albicans cgmcc 2.2086 in presence of KCl by broth dilution method
Pichia kudriavzevii [13] = test: Antifungal activity against Candida krusei cgmcc 2.1857 after 48 hrs by broth microdilution method; conditions: cgmcc 2.1857, 48 h
Summary of the method: (§4)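 Modified CLSI M27-A2 broth microdilution. Yeast were suspended in MOPS-buffered RPMI 1640 at a final (0.5−1) × 10^3 CFU/mL and mixed 1:1 with peptide serially diluted in 0.2% BSA. Plates were incubated 48 h at 28 °C and read at A492. MIC is the lowest concentration giving 95% inhibition. Run in triplicate with three biological replicates.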

Candida albicans [14] = test: Antifungal activity against Candida albicans cgmcc 2.2086 in presence of FeCl3 by broth dilution method
Candida albicans [15] = test: Antifungal activity against Candida albicans cgmcc 2.2086 in presence of ZnCl2 by broth dilution method
Candida albicans [16] = test: Fungicidal activity against Candida albicans isolated from alveolar fluid after 96 hrs; conditions: read-out: MFC99.9; summary of the method: as §2
Candida albicans [17] = test: Antifungal activity against Candida albicans SP3902 after 48 hrs by broth microdilution method; conditions: SP3902, 48 h; summary of the method: as §1
Candida albicans [18] = test: Antifungal activity against fluconazole-resistant Candida albicans 17546 after 48 hrs by broth microdilution method; conditions: Candida albicans, 17546, 48 h; summary of the method: as §1
Candida albicans [19] = test: Antifungal activity against fluconazole-resistant Candida albicans 56214 after 48 hrs by broth microdilution method; conditions: Candida albicans, 56214, 48 h; summary of the method: as §1
Candida albicans [20] = test: Fungicidal activity against Candida albicans SP3876 after 96 hrs; conditions: SP3876, 96 h, read-out: MFC99.9; summary of the method: as §2
Candida albicans [21] = test: Fungicidal activity against Candida albicans SP3903 after 96 hrs; conditions: SP3903, 96 h, read-out: MFC99.9; summary of the method: as §2
Candida albicans [22] = test: Fungicidal activity against Candida albicans cgmcc 2.2086 after 96 hrs; conditions: cgmcc 2.2086, 96 h, read-out: MFC99.9; summary of the method: as §2
Pichia kudriavzevii [23] = test: Fungicidal activity against Candida krusei cgmcc 2.1857 after 96 hrs; conditions: cgmcc 2.1857, 96 h, read-out: MFC99.9; summary of the method: as §3
Candida albicans [24] = test: Antifungal activity against fluconazole-resistant Candida albicans 56452 after 48 hrs by broth microdilution method; conditions: Candida albicans, 56452, 48 h; summary of the method: as §1
Candida tropicalis [25] = test: Antifungal activity against Candida tropicalis cgmcc 2.1975 after 48 hrs by broth microdilution method; conditions: cgmcc 2.1975, 48 h; summary of the method: as §4
Candida albicans [26] = test: Antifungal activity against Candida albicans cgmcc 2.2086 in presence of MgCl2 by broth dilution method
Candida albicans [27] = test: Antifungal activity against Candida albicans SP3876 after 48 hrs by broth microdilution method; conditions: SP3876, 48 h; summary of the method: as §1
Candida albicans [28] = test: Antifungal activity against Candida albicans SP3903 after 48 hrs by broth microdilution method; conditions: SP3903, 48 h; summary of the method: as §1
Candida parapsilosis [29] = test: Antifungal activity against Candida parapsilosis cgmcc 2.3989 after 48 hrs by broth microdilution method; conditions: Lodderomyces parapsilosis, cgmcc 2.3989, 48 h; summary of the method: as §4
Candida albicans [30] = test: Antifungal activity against Candida albicans 14936 after 48 hrs by broth microdilution method; conditions: Candida albicans, 14936, 48 h; summary of the method: as §1
Candida albicans [31] = test: Fungicidal activity against Candida albicans 14936 after 96 hrs; conditions: Candida albicans, 14936, 96 h; read-out: MFC99.9; summary of the method: as §2
Candida albicans [32] = test: Fungicidal activity against Candida albicans 58288 after 96 hrs; conditions: Candida albicans, 58288, 96 h; read-out: MFC99.9; summary of the method: as §2
Candida albicans [33] = test: Fungicidal activity against Candida albicans SP3931 after 96 hrs; conditions: SP3931, 96 h, read-out: MFC99.9; summary of the method: as §2
Candida albicans [34] = test: Antifungal activity against Candida albicans cgmcc 2.2086 in presence of 25% human heat-inactivated serum by broth dilution method
Candida albicans [35] = test: Antifungal activity against Candida albicans isolated from alveolar fluid after 48 hrs by broth microdilution method; summary of the method: as §1
Candida albicans [36] = test: Antifungal activity against Candida albicans cgmcc 2.2086 in presence of 50% human heat-inactivated serum by broth dilution method
Candida albicans [37] = test: Fungicidal activity against Candida albicans SP3902 after 96 hrs; conditions: SP3902, 96 h, read-out: MFC99.9; summary of the method: as §2
Candida albicans [38] = test: Fungicidal activity against fluconazole-resistant Candida albicans 56452 after 96 hrs; conditions: Candida albicans, 56452, 96 h; read-out: MFC99.9; summary of the method: as §2

SMILES	MIC95 (Candida albicans [1])	MFC (Candida albicans [2])	MFC (Candida albicans [3])	MIC (Candida albicans [4])	MIC (Candida albicans [5])	MIC (Candida albicans [6])	MFC (Candida tropicalis [7])	MIC (Candida albicans [8])	MIC95 (Candida albicans [9])	MFC (Candida parapsilosis [10])	MIC95 (Candida albicans [11])	MIC (Candida albicans [12])	MIC95 (Pichia kudriavzevii [13])	MIC (Candida albicans [14])	MIC (Candida albicans [15])	MFC (Candida albicans [16])	MIC95 (Candida albicans [17])	MIC95 (Candida albicans [18])	MIC95 (Candida albicans [19])	MFC (Candida albicans [20])	other results
C[C@@H]1[C@H](O)[C@@H](C)/C=C/C=C/C=C/C=C/C=C/C=C/C=C/[C@H](O[C@@H]2O[C@H](C)[C@@H](O)[C@H](N)[C@@H]2O)C[C@@H]2O[C@](O)(C[C@@H](O)C[C@@H](O)[C@H](O)CC[C@@H](O)C[C@@H](O)CC(=O)O[C@H]1C)C[C@H](O)[C@H]2C(=O)O [AMPHOTERICIN B]	0.25 µM (≈ 0.231 µg/mL)	1 µM (≈ 0.924 µg/mL)	2 µM (≈ 1.85 µg/mL)	1 µM	1 µM	2 µM	2 µM (≈ 1.85 µg/mL)	1 µM	1 µM (≈ 0.924 µg/mL)	2 µM (≈ 1.85 µg/mL)	0.5 µM (≈ 0.462 µg/mL)	1 µM	1 µM (≈ 0.924 µg/mL)	1 µM	1 µM	2 µM (≈ 1.85 µg/mL)	0.25 µM (≈ 0.231 µg/mL)	0.25 µM (≈ 0.231 µg/mL)	1 µM (≈ 0.924 µg/mL)	0.5 µM (≈ 0.462 µg/mL)	MFC (Candida albicans [21]): 1 µM (≈ 0.924 µg/mL); MFC (Candida albicans [22]): 1 µM (≈ 0.924 µg/mL); MFC (Pichia kudriavzevii [23]): 1 µM (≈ 0.924 µg/mL); MIC95 (Candida albicans [24]): 1 µM (≈ 0.924 µg/mL); MIC95 (Candida tropicalis [25]): 1 µM (≈ 0.924 µg/mL); MIC (Candida albicans [26]): 1 µM; MIC95 (Candida albicans [27]): 0.25 µM (≈ 0.231 µg/mL); MIC95 (Candida albicans [28]): 0.125 µM (≈ 0.116 µg/mL); MIC95 (Candida parapsilosis [29]): 2 µM (≈ 1.85 µg/mL); MIC95 (Candida albicans [30]): 0.25 µM (≈ 0.231 µg/mL); MFC (Candida albicans [31]): 0.5 µM (≈ 0.462 µg/mL); MFC (Candida albicans [32]): 2 µM (≈ 1.85 µg/mL); MFC (Candida albicans [33]): 1 µM (≈ 0.924 µg/mL); MIC (Candida albicans [34]): 1 µM; MIC95 (Candida albicans [35]): 1 µM (≈ 0.924 µg/mL); MIC (Candida albicans [36]): 1 µM; MFC (Candida albicans [37]): 1 µM (≈ 0.924 µg/mL); MFC (Candida albicans [38]): 2 µM (≈ 1.85 µg/mL)
CC(=O)N1CCN(c2ccc(OCC3COC(Cn4ccnc4)(c4ccc(Cl)cc4Cl)O3)cc2)CC1 (stereo unspecified) [KETOCONAZOLE]	> 64 µM	64 µM (≈ 34 µg/mL)	> 64 µM	0.25 µM	0.25 µM	0.5 µM	1 µM (≈ 0.531 µg/mL)	0.25 µM	0.25 µM (≈ 0.133 µg/mL)	1 µM (≈ 0.531 µg/mL)	1 µM (≈ 0.531 µg/mL)	0.25 µM	1 µM (≈ 0.531 µg/mL)	0.25 µM	0.25 µM	2 µM (≈ 1.06 µg/mL)	> 64 µM	32 µM (≈ 17 µg/mL)	64 µM (≈ 34 µg/mL)	> 64 µM	MFC (Candida albicans [21]): > 64 µM; MFC (Candida albicans [22]): 1 µM (≈ 0.531 µg/mL); MFC (Pichia kudriavzevii [23]): 1 µM (≈ 0.531 µg/mL); MIC95 (Candida albicans [24]): 64 µM (≈ 34 µg/mL); MIC95 (Candida tropicalis [25]): 0.25 µM (≈ 0.133 µg/mL); MIC (Candida albicans [26]): 0.25 µM; MIC95 (Candida albicans [27]): > 64 µM; MIC95 (Candida albicans [28]): > 64 µM; MIC95 (Candida parapsilosis [29]): 0.25 µM (≈ 0.133 µg/mL); MIC95 (Candida albicans [30]): > 64 µM; MFC (Candida albicans [31]): > 64 µM; MFC (Candida albicans [32]): > 64 µM; MFC (Candida albicans [33]): > 64 µM; MIC (Candida albicans [34]): 0.25 µM; MIC95 (Candida albicans [35]): 0.5 µM (≈ 0.266 µg/mL); MIC (Candida albicans [36]): 0.5 µM; MFC (Candida albicans [37]): > 64 µM; MFC (Candida albicans [38]): > 64 µM
